The source made the active and inactive calls.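 How the source made its calls: active means IC50 of 10 µM or lower; inactive means IC50 above 10 µM.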

Chain of Disintegrin and metalloproteinase domain-containing protein 17 (Homo sapiens) (P78536 215-824 limits assumed): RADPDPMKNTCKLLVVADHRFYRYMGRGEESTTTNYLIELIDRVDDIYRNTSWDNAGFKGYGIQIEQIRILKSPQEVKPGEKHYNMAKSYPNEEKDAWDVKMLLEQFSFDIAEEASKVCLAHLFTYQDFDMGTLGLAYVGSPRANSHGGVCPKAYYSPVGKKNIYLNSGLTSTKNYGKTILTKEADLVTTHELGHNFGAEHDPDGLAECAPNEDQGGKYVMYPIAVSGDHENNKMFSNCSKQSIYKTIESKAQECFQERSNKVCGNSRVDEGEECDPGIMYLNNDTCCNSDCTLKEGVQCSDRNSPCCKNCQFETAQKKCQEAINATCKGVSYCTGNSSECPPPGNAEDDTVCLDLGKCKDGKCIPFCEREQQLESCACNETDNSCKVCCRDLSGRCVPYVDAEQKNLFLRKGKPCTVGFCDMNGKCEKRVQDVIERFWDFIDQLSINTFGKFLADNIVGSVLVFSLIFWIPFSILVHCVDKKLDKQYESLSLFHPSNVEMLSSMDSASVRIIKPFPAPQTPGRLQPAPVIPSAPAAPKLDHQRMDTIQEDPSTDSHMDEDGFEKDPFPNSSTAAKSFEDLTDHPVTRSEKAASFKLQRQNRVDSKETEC

This assay concerns the target Disintegrin and metalloproteinase domain-containing protein 17 (Homo sapiens) (UniProt P78536). Briefly: concentration-dependent inhibition of human ADAM17 – biochemical, QFRET peptide cleavage, IC50, ADAM17 exosite inhibitor project, late-stage follow-up (AID 743337). The conditions noted are these: recombinant ADAM17, QFRET peptide cleavage, fluorescence 3 h. In a few lines: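 signal = fluorescence, ex 359 nm, em 460 nm | assay system = ADAM17 metalloprotease enzyme, cell-free biochemical assay | replicates = triplicate series | times = 30 min compound-enzyme preincubation, then 3 h substrate cleavage, 25 °C | also added = EDANS/DABCYL-quenched DM2 peptide substrate, 2X solution at 20 µM | medium = 50 mM HEPES buffer pH 7.5 with 0.01% Brij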
In the case of `Cc1ccc(S(=O)(=O)Nc2ccc(Cl)cc2)cc1NC(=O)c1cc2c(s1)CCCC2`, the IC50 (usually the concentration needed to halve the response being measured) is > 69.5 µM (inactive).
For `O=C(Nc1ccc(OCC(F)(F)C(F)(F)F)c(C(F)(F)F)c1)c1ccc(F)cc1` the value was > 69.5 µM (inactive); for `CCCCN(Cc1ccccc1)S(=O)(=O)c1cc(Br)cc2c1N(C(C)=O)C(C)C2` (centres undefined), > 69.5 µM (inactive).
In the case of `O=C(Nc1ccc(OCC(F)(F)C(F)(F)F)c(C(F)(F)F)c1)c1ccc(Br)cc1`, the IC50 is > 69.5 µM (inactive).
In the case of `O=S(=O)(NCC(Nc1ccc(Cl)cc1)c1ccccc1)c1ccccc1` (centres undefined), the IC50 is > 69.5 µM (inactive).
With `CCCOC(=O)c1ccc(Oc2cn[nH]c2-c2ccc(OCC)cc2O)cc1`, the IC50 was > 69.5 µM (inactive).
As to `C=C(C)COc1ccc(-c2n[nH]c(C)c2Oc2ccccc2OC)c(O)c1`, the IC50 was > 69.5 µM (inactive).
Consider `CCOc1ccc(NC(=O)CC2SC(=O)N(c3ccccc3)C2=O)cc1` (centres undefined), for which the IC50 was 7.83 µM.
For `Cc1ccc(OCC(O)Cn2c3ccccc3c3ccccc32)cc1` (centres undefined), the IC50 is > 69.5 µM (inactive).
Take `Cc1csc(-c2cnn(-c3ccccc3)c2NC(=O)c2ccc(C(F)(F)F)cc2)n1`: the IC50 is > 69.5 µM (inactive).
For `CS(=O)(=O)N(CC(=O)Nc1ccccc1Sc1ccccc1)c1cccc(Br)c1`, the IC50 was > 69.5 µM (inactive).
`Oc1cc2c(cc1C(c1ccc(Cl)c(Cl)c1)N1CCCC1)OCO2` (centres undefined): the IC50 entry is “inactive”.
Take `COc1ccccc1NS(=O)(=O)c1cccc(NC(=O)Nc2ccc(Cl)cc2)c1`: the IC50 is > 69.5 µM (inactive).
With `O=C(CN(Cc1cccs1)S(=O)(=O)c1ccc(S(=O)(=O)NC2CCCCC2)cc1)Nc1ccccc1`, the IC50 was > 69.5 µM (inactive).
Regarding `Cc1ccc(CC2(c3ccccc3)NC(=O)NC2=O)cc1` (centres undefined), the IC50 result is “inactive”.
For the compound `COc1cccc(C(=O)NNC(=O)C(=O)Nc2ccc(C)c(Cl)c2)c1`, the IC50 was > 69.5 µM (inactive).
Regarding `C=C(C)COc1ccc(-c2[nH]ncc2Oc2ccc(OC)cc2)c(O)c1`, the IC50 was > 69.5 µM (inactive).
On to `O=C(O)CCC(=O)c1c[nH]c2ccccc12`, for which the IC50 entry was “inactive”.
The result for `COc1ccc2nc(SCC(=O)Nc3ccc(S(=O)(=O)N4CCCC4)cc3)c(C#N)cc2c1` reads > 69.5 µM (inactive); that for `O=C(Nc1ccc(OCC(F)(F)C(F)F)c(C(F)(F)F)c1)c1ccc(Cl)cc1`, > 69.5 µM (inactive).
For the compound `O=S(=O)(NCC(Nc1ccc(Cl)cc1)c1ccccc1)c1ccc(Cl)cc1` (centres undefined), the IC50 was > 69.5 µM (inactive).
Take `C=C(C)COc1ccc(-c2[nH]ncc2Oc2cccc(OC)c2)c(O)c1`: the IC50 was > 69.5 µM (inactive).
With `COc1ccc(-c2ccc(-c3noc(-c4cccc(OC)c4)n3)c(OC)n2)cc1`, the IC50 is > 69.5 µM (inactive).
With `O=C1NC(=O)C(Cc2ccc(Cl)cc2)(c2ccccc2)N1` (centres undefined), the concentration for half-maximal inhibition (IC50) is 3.76 µM.
